According to ChEMBL document CHEMBL3351600, “Sulfur, selenium and tellurium pseudopeptides: synthesis and biological evaluation” (Bioorg Med Chem, 2014):
pIC50: −log10 of the molar value. Activity calls are given as the source filed them. The calls are words filed in the database; no cut-off is given here.

What was measured:
A-431 [1] = assay: Reduction in ROS in human A431 cells assessed as decrease in hydrogen peroxide level at 1 to 100 ng/ml after 1 hr by DCHFA assay; assay type: functional, cell-based
How it was run: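 A-431 cells (10^5 per well) were treated with a range of compound concentrations for 1 h. They were then loaded with DCHFA probe for 30 min in the dark. Fluorescence (ex 485/em 528 nm) was read immediately and expressed as arbitrary units per 10^5 cells.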

MCF7 = assay: Cytotoxicity against human MCF7 cells assessed as cell viability after 24 hrs incubation by MTT assay; assay type: functional, cell-based; details: MCF7, 24 h
How it was run: (§1)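 Cell lines came from DSMZ; primary human fibroblasts served as non-cancer controls. Cells were grown in medium with 10% FCS, seeded at 50,000 cells/ml, and grown 2 days at 37 °C, 10% CO2. Serial dilutions were then added for 24 h. MTT (final 0.5 mg/ml) was added for 2 h. Formazan was pelleted, PBS-washed, dissolved in isopropanol/0.4% HCl and read at 590 nm. Two parallel experiments were run. IC50 was taken as the concentration giving 50% of untreated-control absorbance.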

A-431 [2] = assay: Cytotoxicity against human A431 cells assessed as cell viability after 24 hrs incubation by MTT assay; assay type: functional, cell-based; details: A-431, 24 h; how it was run: as §1
[3] = Cytotoxicity against human fibroblasts assessed as cell viability after 24 hrs incubation by MTT assay; assay type: cell-based; details: Fibroblast; how it was run: as §1
[4] = Octanol-water partition coefficient, log P of the compound by HPLC analysis; assay type: physicochemical
How it was run: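 Lipophilicity was measured by reversed-phase HPLC on a Nucleosil C18 column with isocratic water/methanol (3:1) at 0.5 ml/min and UV detection at 230 and 245 nm. Dead time was set with thiourea (t0 0.728 min). Retention factor was k = (tR − t0)/t0, and log P came from a calibration against at least six reference compounds.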

Saccharomyces cerevisiae = assay: Antimicrobial activity against Saccharomyces cerevisiae assessed as inhibition at 20 ug/6 mm disk after 1 to 2 days by agar diffusion assay; assay type: functional
How it was run: (§2)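 Standard agar diffusion: 6-mm paper disks loaded with 20 µg of compound were placed on inoculated plates. Inhibition-zone diameter (mm) was read after 1 and 2 days of growth.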

Candida albicans = assay: Antimicrobial activity against Candida albicans assessed as inhibition at 20 ug/6 mm disk after 1 to 2 days by agar diffusion assay; assay type: functional; how it was run: as §2
Aspergillus niger = assay: Antimicrobial activity against Aspergillus niger assessed as inhibition at 20 ug/6 mm disk after 1 to 2 days by agar diffusion assay; assay type: functional; how it was run: as §2
Mycolicibacterium phlei = assay: Antimicrobial activity against Mycobacterium phlei assessed as inhibition at 20 ug/6 mm disk after 1 to 2 days by agar diffusion assay; assay type: functional; how it was run: as §2
Micrococcus luteus = assay: Antimicrobial activity against Micrococcus luteus assessed as inhibition at 20 ug/6 mm disk after 1 to 2 days by agar diffusion assay; assay type: functional; how it was run: as §2
Staphylococcus aureus = assay: Antimicrobial activity against Staphylococcus aureus assessed as inhibition at 20 ug/6 mm disk after 1 to 2 days by agar diffusion assay; assay type: functional; how it was run: as §2
Klebsiella pneumoniae = assay: Antimicrobial activity against Klebsiella pneumoniae assessed as inhibition at 20 ug/6 mm disk after 1 to 2 days by agar diffusion assay; assay type: functional; how it was run: as §2
Pseudomonas aeruginosa = assay: Antimicrobial activity against Pseudomonas aeruginosa assessed as inhibition at 20 ug/6 mm disk after 1 to 2 days by agar diffusion assay; assay type: functional; how it was run: as §2
Escherichia coli = assay: Antimicrobial activity against Escherichia coli tolC assessed as inhibition at 20 ug/6 mm disk after 1 to 2 days by agar diffusion assay; assay type: functional; how it was run: as §2
[5] = Lipophilicity, log K of the compound by HPLC analysis
A-431 [6] = assay: Reduction in ROS in human A431 cells assessed as decrease in hydrogen peroxide level at 0.1 to 10 ng/ml after 1 hr by DCHFA assay; assay type: functional, cell-based
How it was run: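 A-431 cells were seeded at 10^5 per well and exposed to a range of compound concentrations for 1 h. They were then loaded with DCHFA probe for 30 min in the dark. Fluorescence was read immediately at ex/em 485/528 nm and expressed as arbitrary units per 10^5 cells.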

SMILES | logP [4] | log K [5] | Retention_time | Activity (A-431 [1]) | pIC50 (MCF7) | pIC50 (A-431 [2]) | pIC50 [3] | diameter of the inhibition zone (DIZ) (Saccharomyces cerevisiae) | diameter of the inhibition zone (DIZ) (Candida albicans) | diameter of the inhibition zone (DIZ) (Aspergillus niger) | diameter of the inhibition zone (DIZ) (Mycolicibacterium phlei) | diameter of the inhibition zone (DIZ) (Micrococcus luteus) | diameter of the inhibition zone (DIZ) (Staphylococcus aureus) | diameter of the inhibition zone (DIZ) (Klebsiella pneumoniae) | diameter of the inhibition zone (DIZ) (Pseudomonas aeruginosa) | diameter of the inhibition zone (DIZ) (Escherichia coli) | Activity (A-431 [6])
O=C(COC(=O)/C=C/c1ccccc1)NCCC[Te]c1ccccc1 | 3.01 | -0.06 | 1.356 min |  | 6.00 | 5.22 | 4.96 | 0 mm | 0 mm | 0 mm | 0 mm | 7 mm | 0 mm | 0 mm | 0 mm | 0 mm | Dose-dependent effect
NC(N)=S [THIOUREA] |  |  | 0.728 min |  |  |  |  |  |  |  |  |  |  |  |  |  | 
c1ccc2ccccc2c1 |  | 0.2 | 1.894 min |  |  |  |  |  |  |  |  |  |  |  |  |  | 
COc1ccc(N(CC(=O)NCCC[Te]c2ccccc2)C(=O)/C=C/c2ccccc2)cc1 | 1.31 | -0.84 | 0.834 min |  | 5.70 | 5.22 | 5.30 | 0 mm | 0 mm | 0 mm | 12 mm | 8 mm | 11 mm | 13 mm | 9 mm | 11 mm | Dose-dependent effect
c1ccccc1 [BENZENE] |  | -0.53 |  |  |  |  |  |  |  |  |  |  |  |  |  |  | 
Cc1ccc(C(C)C)c(O)c1 [THYMOL] |  | -0.12 | 1.285 min |  |  |  |  |  |  |  |  |  |  |  |  |  | 
O=C(COC(=O)C#Cc1ccccc1)NCCC[Te]c1ccccc1 | 0.9 | -1.04 | 0.794 min |  | 6.00 | 5.15 | 5.15 | 0 mm | 0 mm | 0 mm | 15 mm | 9 mm | 0 mm | 0 mm | 0 mm | 0 mm | Dose-dependent effect
Cc1ccccc1 [TOLUENE] |  |  | 1.508 min |  |  |  |  |  |  |  |  |  |  |  |  |  | 

More lines, main results first:

logP [4] | log K [5] | Retention_time | SMILES | Activity (A-431 [1]) | pIC50 (MCF7) | pIC50 (A-431 [2]) | pIC50 [3] | diameter of the inhibition zone (DIZ) (Saccharomyces cerevisiae) | diameter of the inhibition zone (DIZ) (Candida albicans) | diameter of the inhibition zone (DIZ) (Aspergillus niger) | diameter of the inhibition zone (DIZ) (Mycolicibacterium phlei) | diameter of the inhibition zone (DIZ) (Micrococcus luteus) | diameter of the inhibition zone (DIZ) (Staphylococcus aureus) | diameter of the inhibition zone (DIZ) (Klebsiella pneumoniae) | diameter of the inhibition zone (DIZ) (Pseudomonas aeruginosa) | diameter of the inhibition zone (DIZ) (Escherichia coli) | Activity (A-431 [6])
3.7 | 0.27 | 2.088 min | COc1ccc(N(CC(=O)NCCC[Se]c2ccccc2)C(=O)/C=C/c2ccccc2)cc1 | inactive | ≤ 4.00 | ≤ 4.00 | ≤ 4.00 | 0 mm | 0 mm | 0 mm | 0 mm | 0 mm | 0 mm | 0 mm | 0 mm | 0 mm | 
4 | 0.39 | 2.514 min | COc1ccc(N(CC(=O)NCCCSc2ccccc2)C(=O)/C=C/c2ccccc2)cc1 |  | ≤ 4.00 | ≤ 4.00 | ≤ 4.00 | 0 mm | 0 mm | 0 mm | 15 mm | 0 mm | 0 mm | 0 mm | 0 mm | 0 mm | 
3.3 | -0.01 | 1.434 min | COc1ccc(N(CC(=O)NCCC[Se]c2ccccc2)C(=O)CNC(=O)OC(C)(C)C)cc1 |  | ≤ 4.00 | ≤ 4.00 | ≤ 4.00 | 0 mm | 0 mm | 0 mm | 0 mm | 0 mm | 0 mm | 0 mm | 0 mm | 0 mm | 
4.2 | 0.48 | 2.94 min | COc1ccc(N(CC(=O)NCCCSc2ccccc2)C(=O)CCSC2=C(C)C(=O)c3ccccc3C2=O)cc1 |  | 4.80 | 4.77 | 4.59 | 0 mm | 0 mm | 0 mm | 0 mm | 0 mm | 0 mm | 0 mm | 0 mm | 0 mm | 
3.1 | -0.03 | 1.412 min | COc1ccc(N(CC(=O)NCCC[Se]c2ccccc2)C(=O)c2ccccc2)cc1 | inactive | ≤ 4.00 | ≤ 4.00 | ≤ 4.00 | 0 mm | 0 mm | 18 mm | 0 mm | 0 mm | 0 mm | 0 mm | 0 mm | 0 mm | 
 | 0.6 | 3.615 min | c1ccc2c(c1)ccc1ccccc12 |  |  |  |  |  |  |  |  |  |  |  |  |  | 
2.6 | -0.25 | 1.134 min | COc1ccc(N(CC(=O)NCCC[Se]c2ccccc2)C(=O)C#Cc2ccccc2)cc1 |  | ≤ 4.00 | ≤ 4.00 | ≤ 4.00 | 0 mm | 0 mm | 19 mm | 0 mm | 0 mm | 0 mm | 0 mm | 0 mm | 0 mm | 
3.12 | 0.3 | 2.17 min | COc1ccc(N(CC(=O)NCCCSc2ccccc2)C(=O)CNC(=O)OC(C)(C)C)cc1 |  | ≤ 4.00 | ≤ 4.00 | ≤ 4.00 | 0 mm | 0 mm | 0 mm | 0 mm | 0 mm | 0 mm | 0 mm | 0 mm | 0 mm | 
 | -0.94 | 0.811 min | CC(=O)Nc1ccccc1 [ACETANILIDE] |  |  |  |  |  |  |  |  |  |  |  |  |  | 
4.23 | 0.55 | 3.297 min | COc1ccc(N(CC(=O)NCCC[Se]c2ccccc2)C(=O)CCSC2=C(C)C(=O)c3ccccc3C2=O)cc1 |  | 5.10 | 4.77 | 4.62 | 0 mm | 0 mm | 0 mm | 0 mm | 7 mm | 0 mm | 0 mm | 0 mm | 0 mm | 
